E-sel inducer: E-selectin induction on HUVECs; P16581; HUVEC E-selectin immunofluorescence imaging; normalized: neutral wells 0, TNF-alpha wells 100; 260,000 tested, 0.37% active; activation, % at 7.58 µM;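 active = mean E-selectin-positive cell signal at least 10% of the positive control, reached in at least 60% of replicates, without over 20% cell loss; inconclusive = no rule given, readout overlaps actives, possibly toxicity-flagged; inactive = the rest, including those meeting only one limit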
Target sequence (P16581 whole entry, looked up): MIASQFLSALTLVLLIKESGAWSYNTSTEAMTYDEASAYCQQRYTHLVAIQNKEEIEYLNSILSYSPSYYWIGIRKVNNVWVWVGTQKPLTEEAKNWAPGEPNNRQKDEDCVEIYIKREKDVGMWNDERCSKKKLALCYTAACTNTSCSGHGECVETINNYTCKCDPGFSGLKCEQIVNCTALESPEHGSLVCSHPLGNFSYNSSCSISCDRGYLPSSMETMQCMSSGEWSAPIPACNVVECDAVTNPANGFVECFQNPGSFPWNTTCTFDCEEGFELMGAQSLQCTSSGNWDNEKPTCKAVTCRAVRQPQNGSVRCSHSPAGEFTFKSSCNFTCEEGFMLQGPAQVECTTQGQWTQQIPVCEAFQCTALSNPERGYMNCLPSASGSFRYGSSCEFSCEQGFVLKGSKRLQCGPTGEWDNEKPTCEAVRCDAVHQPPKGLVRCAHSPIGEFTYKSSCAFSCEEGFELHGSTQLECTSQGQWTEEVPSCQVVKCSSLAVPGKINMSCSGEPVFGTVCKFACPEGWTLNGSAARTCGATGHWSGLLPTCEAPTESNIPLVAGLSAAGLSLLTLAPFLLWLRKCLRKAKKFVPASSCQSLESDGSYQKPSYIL
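Assay system: HUVEC primary endothelial cells. Input: 3,000 HUVEC seeded per well. Doses: one compound dose added by pin transfer. Read-out basis: % PE-positive cells. Benchmarks: TNF-alpha high, DMSO low. Detection: immunofluorescence imaging. Buffer or medium: EGM-2, gelatin.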
DENV2 CPE rescue: protects cells from dengue virus 2 cytopathic effect. DENV2-infected cells, cytopathic effect rescue, plate reader. 350,000 tested, 1.7% active. CPE inhibition, % at 9.99 µM; in the data active = CPE inhibition above about 20%, passing the limit was not always enough; inconclusive = no clear call, values can overlap the other calls; tested in BHK-21 cells
C2C12 statin: protects C2C12 myotubes from simvastatin toxicity. ATP luminescence, 48 h; scaled: DMSO 0, geranylgeraniol control 100. rescue of ATP level, % at 7.49 µM. 330,000 tested, 0.78% active;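 active = mean ATP rescue above about 67%, or every replicate alone reaching that limit, limit read from the data, passing the limit was not always enough; inconclusive = no clear call, values can overlap the other calls; inactive = mean under the limit and some replicate under it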;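 also: myotubes were challenged with 10 µM simvastatin during compound exposure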
Hits are given with their value; - = inactive; ? = inconclusive; . = not tested or not shown. An excerpt weighted towards active compounds, which were near 2.2% of everything screened.

SMILES	E-sel inducer	DENV2 CPE rescue	C2C12 statin
COc1ccc2c3c([nH]c2c1)[C@H](CO)N(Cc1ccccc1F)CC31CCN(C(=O)C2CCC2)CC1	-	-	.
CCOC(=O)C[C@H]1c2ccccc2S(=O)(=O)N1c1ccccc1	-	37	-
NC(=O)c1ccc(-c2ccccc2F)cc1	.	-	.
COCC(=O)NC[C@H]1[C@@H](c2ccccc2)[C@@H](CO)N1C(C)=O	-	-	-
CNC(=O)C[C@@H]1CC[C@@H]2[C@H](COC[C@H](O)CN2C(=O)c2ccccn2)O1	-	69.3	-
O=C(C[C@@H]1CC[C@H](NC(=O)Nc2ccccc2F)[C@H](CO)O1)NCc1ccc(-c2ccccc2)cc1	-	-	.
Cc1ccc2cc(CN(Cc3ccco3)C(=O)c3ccccc3)c(=O)[nH]c2c1C	.	.	137
Cc1noc(C)c1S(=O)(=O)N(C)C[C@H]1OCCCC[C@@H](C)Oc2ccc(NC(=O)Nc3ccc(F)cc3)cc2C(=O)N([C@H](C)CO)C[C@@H]1C	-	-	.
CO[C@@H]1CN(C)C(=O)c2cc(NC(=O)C3CCC3)ccc2OC[C@H](C)N(Cc2ccc(F)cc2)C[C@H]1C	-	-	-
CCN1C(=NCCN2CCOCC2)N[C@@H](c2ccccc2)C(C(=O)OC)=C1C	-	-	-
COc1ccc(N2C(=O)CC(C#N)=C2N)cc1	.	-	.
C[C@@H]1CN([C@@H](C)CO)C(=O)Cc2cc(NC(=O)CCCCCC(=O)Nc3ccccc3N)ccc2O[C@@H]1CN(C)S(C)(=O)=O	-	-	-
c1ccc(C2=NOC(c3nnc(-c4ccccc4)o3)C2)cc1 (configuration not stated)	-	-	-
COc1cc(/C=C/c2cccc[n+]2C)ccc1OCC(=O)Nc1ccccc1	-	-	-
C[C@@H]1CN([C@H](C)CO)C(=O)c2c(c3ccccc3n2C)-c2ccccc2CO[C@@H]1CN(C)C(=O)N[C@H](C)c1ccccc1	-	-	-
COc1cc(NC(=O)Cc2cccs2)ccc1-n1cnnn1	.	.	94
C[C@H](NC(=O)[C@H]1[C@H](CO)[C@H]2Cn3c(ccc(-c4ccncc4)c3=O)[C@@H]1N2C)c1ccccc1	-	-	-
COC(=O)N1C(=O)[C@](c2ccc(Cl)cc2)(C(C)C)N1C(=O)OC	-	50.2	-
O=C(CSc1nc2c(sc3ccccc32)c(=O)n1CCCN1CCOCC1)NCC1CCCO1 (configuration not stated)	-	-	-
C[C@@H]1CN([C@@H](C)CO)C(=O)c2cc(NC(=O)Nc3ccc(C(F)(F)F)cc3)ccc2O[C@@H](C)CCCCO[C@@H]1CN(C)Cc1ccncc1	-	-	.
OC(COC(c1ccc(F)cc1)c1ccc(F)cc1)CN1CCCC1 (configuration not stated)	-	41	-
CCn1c(SCC(=O)c2ccc(OC)cc2)nnc1C(C)NC(=O)c1ccc(OC)cc1 (configuration not stated)	.	.	76
C[C@H](CO)N1C[C@H](C)[C@@H](CN(C)C(=O)Nc2ccc(C(F)(F)F)cc2)Oc2ccc(NS(C)(=O)=O)cc2C1=O	.	-	-
Cc1cccc(NC(=O)Nc2ccccn2)c1C	-	-	.
Cc1ccc(S(=O)(=O)Nc2ccc3c(c2)C(=O)N([C@@H](C)CO)C[C@H](C)[C@@H](CN(C)C(=O)Nc2ccccc2)O3)cc1	-	?	-
O=C(NCCCCNC(=O)c1cccnc1Cl)c1cccnc1Cl	-	68.7	.
CO[C@@H]1CN(C)C(=O)c2cc(NC(=O)CC(F)(F)F)ccc2OC[C@@H](C)N(CC2CC2)C[C@H]1C	-	-	.
O=C(NCc1ccncc1)[C@@H]1[C@@H](CO)[C@@H]2Cn3c(ccc(-c4cccnc4)c3=O)[C@@H]2N1C(=O)C1CC1	-	-	-
O=C(Cc1ccc(NC(=O)C2CCCN(C(=O)C3CCCCC3)C2)cc1)Nc1cccc(C(=O)N2CCCC2)c1 (configuration not stated)	-	-	-
Cc1cc(S(=O)(=O)Nc2ccccc2C(=O)O)ccc1Cl	.	-	73
